# Source: ChEMBL document CHEMBL3769360, “Phthalimido-thiazoles as building blocks and their effects on the growth and morphology of Trypanosoma cruzi” (Eur J Med Chem, 2016)
# Activity calls are given as the source filed them. The calls are words filed in the database; no cut-off is given here.
# Experiments:
# [1] = test system: Trypanosoma cruzi; assay: Trypanocidal activity against epimastigote form of Trypanosoma cruzi Dm28c after 11 days by neubauer chamber method; assay type: functional; conditions: 264 h
# [2] = test system: Trypanosoma cruzi; assay: Induction of apoptosis in trypamostigote form of Trypanosoma cruzi Y assessed as necrotic cells at 5 uM after 24 hrs by Annexin V-FITC/propidium iodide staining based flow cytometry; assay type: functional, organism-based
# How it was run: (§1)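 Trypomastigotes (1 × 10^7) incubated 24 h at 37 °C with or without compound. Then labelled with annexin V-FITC and propidium iodide using a kit per the manufacturer's instructions and analysed by flow cytometry. Two independent experiments, each concentration in duplicate; comparison against untreated cells.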
# [3] = test system: Trypanosoma cruzi; assay: Induction of ultrastructural changes in trypamostigote form of Trypanosoma cruzi Y assessed as abnormal chromatin condensation at 2 times IC50 after 24 hrs by uranyl acetate/lead citrate staining based transmission electron microscopic analysis; assay type: functional, organism-based
# How it was run: (§2)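 Trypomastigotes exposed for 24 h in RPMI 1640 (pH 7.5, 20 mM HEPES, 10% FBS, antibiotics) with compound at 1× or 2× the set concentration. Fixed in 2.5% glutaraldehyde, 4% formaldehyde, 0.1 M cacodylate pH 6.8, postfixed in 2% OsO4. Acetone-dehydrated, epon-embedded, sections stained with uranyl acetate/lead citrate and examined by TEM against untreated parasites.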
# [4] = test system: Trypanosoma cruzi; assay: Induction of apoptosis in trypamostigote form of Trypanosoma cruzi Y assessed as early apoptotic cells at 5 and 25 uM after 24 hrs by Annexin V-FITC/propidium iodide staining based flow cytometry; assay type: functional, organism-based; how it was run: as §1
# [5] = test system: Trypanosoma cruzi; assay: Induction of apoptosis in trypamostigote form of Trypanosoma cruzi Y assessed as late apoptotic cells after 24 hrs by Annexin V-FITC/propidium iodide staining based flow cytometry; assay type: functional, organism-based; how it was run: as §1
# [6] = test system: Trypanosoma cruzi; assay: Induction of apoptosis in trypamostigote form of Trypanosoma cruzi Y assessed as early apoptotic cells after 24 hrs by Annexin V-FITC/propidium iodide staining based flow cytometry; assay type: functional, organism-based; how it was run: as §1
# [7] = test system: Trypanosoma cruzi; assay: Induction of ultrastructural changes in trypamostigote form of Trypanosoma cruzi Y assessed as dilated endoplasmic reticulum at 2 times IC50 after 24 hrs by uranyl acetate/lead citrate staining based transmission electron microscopic analysis; assay type: functional, organism-based; how it was run: as §2
# [8] = Selectivity index, ratio of MNTD90 for cytotoxicity against BALB/c mouse splenocytes to IC50 for trypamostigote form of Trypanosoma cruzi Y infected in African green monkey Vero cells; assay type: toxicity, cell-based; conditions: read-out: Selectivity Index
# [9] = test system: Trypanosoma cruzi; assay: Induction of ultrastructural changes in trypamostigote form of Trypanosoma cruzi Y assessed as shortening of flagellum at 2 times IC50 after 24 hrs by scanning electron microscopic analysis; assay type: functional, organism-based
# How it was run: (§3)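 Trypomastigotes cultured 24 h in RPMI 1640 (pH 7.5, 20 mM HEPES, 10% FBS, penicillin/streptomycin) with compound at two concentrations (1× and 2×). Washed in PBS and fixed in glutaraldehyde/formaldehyde in 0.1 M cacodylate pH 6.8, then OsO4 postfixed. Dehydrated in graded ethanol, CO2 critical-point dried, gold-coated and examined by SEM against untreated controls.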
# [10] = test system: Trypanosoma cruzi; assay: Induction of apoptosis in trypamostigote form of Trypanosoma cruzi Y assessed as necrotic cells at 25 uM after 24 hrs by Annexin V-FITC/propidium iodide staining based flow cytometry relative to untreated control; assay type: functional; how it was run: as §1
# [11] = test system: Trypanosoma cruzi; assay: Induction of ultrastructural changes in trypamostigote form of Trypanosoma cruzi Y assessed as swelling of kinetoplast at 2 times IC50 after 24 hrs by uranyl acetate/lead citrate staining based transmission electron microscopic analysis; assay type: functional, organism-based; how it was run: as §2
# [12] = test system: Trypanosoma cruzi; assay: Induction of ultrastructural changes in trypamostigote form of Trypanosoma cruzi Y assessed as abnormal chromatin condensation at IC50 after 24 hrs by uranyl acetate/lead citrate staining based transmission electron microscopic analysis; assay type: functional, organism-based; how it was run: as §2
# [13] = test system: Trypanosoma cruzi; assay: Induction of ultrastructural changes in trypamostigote form of Trypanosoma cruzi Y assessed as blebs in flagellum at IC50 after 24 hrs by scanning electron microscopic analysis; assay type: functional, organism-based; how it was run: as §3
# [14] = test system: Trypanosoma cruzi; assay: Trypanocidal activity against trypamostigote form of Trypanosoma cruzi Y infected in African green monkey Vero cells after 24 hrs by neubauer chamber method; assay type: functional, organism-based
# How it was run: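 Y strain trypomastigotes harvested from Vero cell supernatants, 4 × 10^5 cells/well, compounds in triplicate, benznidazole as positive control. Incubated 24 h at 37 °C, 5% CO2. Motile parasites counted in a Neubauer chamber; untreated wells = 100%. IC50 by nonlinear regression over at least seven concentrations.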
# [15] = test system: Trypanosoma cruzi; assay: Induction of ultrastructural changes in trypamostigote form of Trypanosoma cruzi Y assessed as alterations in reservosome at 2 times IC50 after 24 hrs by uranyl acetate/lead citrate staining based transmission electron microscopic analysis; assay type: functional, organism-based; how it was run: as §2
# [16] = test system: Trypanosoma cruzi; assay: Induction of ultrastructural changes in trypamostigote form of Trypanosoma cruzi Y assessed as loss of cytoplasmic material at IC50 after 24 hrs by uranyl acetate/lead citrate staining based transmission electron microscopic analysis; assay type: functional, organism-based; how it was run: as §2
# [17] = test system: Trypanosoma cruzi; assay: Antitrypanosomal activity against trypamostigote form of Trypanosoma cruzi Y assessed as decrease in number of parasites after 24 hrs by scanning electron microscopic analysis; assay type: functional, organism-based; how it was run: as §3
# [18] = test system: Trypanosoma cruzi; assay: Induction of ultrastructural changes in trypamostigote form of Trypanosoma cruzi Y assessed as intense cytoplasmic vacuolization at 2 times IC50 after 24 hrs by uranyl acetate/lead citrate staining based transmission electron microscopic analysis; assay type: functional, organism-based; how it was run: as §2
# [19] = test system: Trypanosoma cruzi; assay: Induction of ultrastructural changes in trypamostigote form of Trypanosoma cruzi Y assessed as swelling of mitochondria at IC50 after 24 hrs by uranyl acetate/lead citrate staining based transmission electron microscopic analysis; assay type: functional, organism-based; how it was run: as §2
# [20] = test system: Trypanosoma cruzi; assay: Induction of apoptosis in trypamostigote form of Trypanosoma cruzi Y assessed as late apoptotic cells at 5 uM after 24 hrs by Annexin V-FITC/propidium iodide staining based flow cytometry; assay type: functional, organism-based; how it was run: as §1
# [21] = test system: Trypanosoma cruzi; assay: Induction of ultrastructural changes in trypamostigote form of Trypanosoma cruzi Y assessed as alterations in reservosome at IC50 after 24 hrs by uranyl acetate/lead citrate staining based transmission electron microscopic analysis; assay type: functional, organism-based; how it was run: as §2
# [22] = test system: Trypanosoma cruzi; assay: Induction of ultrastructural changes in trypamostigote form of Trypanosoma cruzi Y assessed as intense cytoplasmic vacuolization at IC50 after 24 hrs by uranyl acetate/lead citrate staining based transmission electron microscopic analysis; assay type: functional, organism-based; how it was run: as §2
# [23] = test system: Trypanosoma cruzi; assay: Induction of apoptosis in trypamostigote form of Trypanosoma cruzi Y assessed as late apoptotic cells at 25 uM after 24 hrs by Annexin V-FITC/propidium iodide staining based flow cytometry relative to untreated control; assay type: functional; how it was run: as §1
# [24] = Cytotoxicity against BALB/c mouse splenocytes assessed as highest non-toxic concentration causing >90 % incorporation of [3H]-thymidine after 24 hrs by beta counting method; assay type: cell-based, Splenocyte; conditions: read-out: MNTD90
# How it was run: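 BALB/c mouse splenocytes at 5 × 10^6 cells/well in RPMI-1640 with 10% inactivated FBS. Compounds were dissolved in DMSO (10 mg/mL stock) and serially diluted to 1.0, 5.0, 10, 25, 50 and 100 (final), in triplicate. Controls were saponin and medium with DMSO. 3H-thymidine was added, then 24 h at 37 °C, 5% CO2, and beta counting. Untreated = 100%; >90% incorporation counted as nontoxic.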
# [25] = test system: Trypanosoma cruzi; assay: Induction of apoptosis in trypamostigote form of Trypanosoma cruzi Y assessed as necrotic cells after 24 hrs by Annexin V-FITC/propidium iodide staining based flow cytometry; assay type: functional, organism-based; how it was run: as §1
# [26] = Lipophilicity, log P of compound; assay type: physicochemical; conditions: octanol/water
smiles,measurement,setting,value
O=C1c2ccccc2C(=O)N1C/C=N/N=c1\scc(-c2cccc([N+](=O)[O-])c2)n1-c1ccccc1,IC50,[1],6 µM
same,Activity,[2],inactive
same,Activity,[3],Active
same,Activity,[4],inactive
same,Activity,[5],Dose-dependent effect
same,Activity,[6],inactive
same,Activity,[7],Active
same,selectivity ratio,[8],115
same,Activity,[9],Active
same,Activity,[10],11%
same,Activity,[11],Active
same,Activity,[12],Active
same,Activity,[13],Active
same,IC50,[14],0.9 µM
same,Activity,[15],Active
same,Activity,[16],Active
same,Activity,[17],Dose-dependent effect
same,Activity,[18],Active
same,Activity,[19],Active
same,Activity,[20],inactive
same,Activity,[21],Active
same,Activity,[22],Active
same,Activity,[23],11%
same,MNTC at 24 h,[24],103 µM
same,Activity,[25],Dose-dependent effect
O=C1c2ccccc2C(=O)N1Nc1nc(-c2ccc(Br)cc2)cs1,IC50,[1],14.8 µM
same,IC50,[14],89.8 µM
same,MNTC at 24 h,[24],2.5 µM
NC(=S)NN1C(=O)c2ccccc2C1=O,IC50,[1],56.8 µM
same,IC50,[14],52 µM
same,MNTC at 24 h,[24],4.5 µM
O=C1c2ccccc2C(=O)N1Nc1nc(CCl)cs1,IC50,[1],226 µM
same,selectivity ratio,[8],0.3
same,IC50,[14],54.4 µM
same,MNTC at 24 h,[24],17 µM
O=C(Cn1ccnc1[N+](=O)[O-])NCc1ccccc1 [BENZNIDAZOLE],selectivity ratio,[8],15.2
same,Activity,[10],56%
same,IC50,[14],6.3 µM
same,Activity,[23],56%
O=C1c2ccccc2C(=O)N1Nc1nc(-c2ccc(Cl)cc2)cs1,IC50,[1],30.6 µM
same,IC50,[14],86.2 µM
same,MNTC at 24 h,[24],2.8 µM
O=C1c2ccccc2C(=O)N1C/C=N/N=c1\scc(-c2ccc(F)cc2)n1-c1ccccc1,IC50,[14],73.8 µM
same,MNTC at 24 h,[24],219 µM
O=C1c2ccccc2C(=O)N1C/C=N/NC(=S)Nc1ccccc1,IC50,[1],36.9 µM
same,MNTC at 24 h,[24],50 µM
COc1ccc(-c2csc(NN3C(=O)c4ccccc4C3=O)n2)cc1,IC50,[1],6.4 µM
same,IC50,[14],50.3 µM
same,MNTC at 24 h,[24],14.2 µM
O=C1c2ccccc2C(=O)N1Nc1nc(-c2ccccc2)cs1,IC50,[1],70.2 µM
same,IC50,[14],108 µM
same,logP,[26],3.98
same,MNTC at 24 h,[24],3.1 µM
O=C1c2ccccc2C(=O)N1C/C=N/N=c1\scc(-c2ccccc2)n1-c1ccccc1,IC50,[14],8.8 µM
same,MNTC at 24 h,[24],228 µM
O=C1c2ccccc2C(=O)N1C/C=N/N=c1\scc(-c2ccc(-c3ccccc3)cc2)n1-c1ccccc1,IC50,[1],44.2 µM
same,IC50,[14],98 µM
same,MNTC at 24 h,[24],194 µM
O=C1c2ccccc2C(=O)N1Nc1nc(-c2cccc([N+](=O)[O-])c2)cs1,IC50,[1],43.2 µM
same,IC50,[14],91.1 µM
same,MNTC at 24 h,[24],2.7 µM
O=C1c2ccccc2C(=O)N1Nc1nc(-c2ccc3ccccc3c2)cs1,IC50,[1],8 µM
same,IC50,[14],4.7 µM
same,logP,[26],4.98
same,MNTC at 24 h,[24],269 µM
